Results reported in ChEMBL document CHEMBL2203239, “Discovery of novel 2-(3-(2-chlorophenyl)pyrazin-2-ylthio)-N-arylacetamides as potent HIV-1 inhibitors using a structure-based bioisosterism approach” (Bioorg Med Chem, 2012).

Key:
[1] = Selectivity index, ratio of CC50 for HIV2 ROD infected in human MT4 cells to EC50 for HIV1 3B; type: toxicity, cell-based; conditions: MT4 cells infected with HIV2 ROD, read-out: Ratio CC50/EC50
How it was run: (§1)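 Selectivity index calculated as CC50/EC50. Both values come from the parallel 5-day MTT assays in MT-4 cells, with mock-infected and HIV-infected wells on the same plate.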

[2] = Cytotoxicity against HIV2 ROD infected in human MT4 cells by MTT assay; type: cell-based; conditions: MT4 cells infected with HIV2 ROD
How it was run: (§2)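 Cytotoxicity measured in parallel on mock-infected MT-4 cells (6×10^5 cells/mL) that received culture medium instead of virus. Serial fivefold compound dilutions were run in triplicate. MTT read-out after 5 days at 540 and 690 nm, using the median OD of three wells. CC50 is the concentration that reduces OD540 of the mock-infected control by 50%.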

[3] = Selectivity index, ratio of CC50 for HIV1 3B infected in human MT4 cells to EC50 for HIV1 3B; type: toxicity, cell-based; conditions: MT4 cells infected with HIV1 3B, read-out: Ratio CC50/EC50; how it was run: as §1
[4] = Cytotoxicity against HIV1 3B infected in human MT4 cells by MTT assay; type: cell-based; conditions: MT4 cells infected with HIV1 3B; how it was run: as §2
[5] = tested on: Human immunodeficiency virus 2; test: Antiviral activity against HIV2 ROD infected in human MT4 cells assessed as inhibition of virus-induced cytopathic effect by MTT assay; type: functional, organism-based; conditions: Human immunodeficiency virus 2, ISOLATE ROD
How it was run: (§3)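 MT-4 cells, spun 5 min at 1000 rpm and resuspended at 6×10^5 cells/mL, infected with HIV-1(IIIB) or HIV-2(ROD) at 100–300 CCID50. Compounds added at start as serial fivefold dilutions, triplicate wells. Viability read by MTT at 540 and 690 nm five days post-infection, using the median OD of three wells. EC50 is the concentration giving 50% protection against virus-induced cytopathicity.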

[6] = tested on: Human immunodeficiency virus 1; test: Antiviral activity against HIV1 3B infected in human MT4 cells assessed as inhibition of virus-induced cytopathic effect by MTT assay; type: functional, organism-based; conditions: Human immunodeficiency virus 1, 3B; how it was run: as §3
[7] = molecular target: Human immunodeficiency virus type 1 reverse transcriptase (Human immunodeficiency virus 1, UniProt Q72547); test: Inhibition of HIV1 recombinant reverse transcriptase assessed as incorporation of biotin-dUTP into […] by colorimetric analysis
How it was run: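 Highly purified recombinant HIV-1 RT, with […] as template primer on plate-linked nucleotides. Activity measured colorimetrically as incorporation of biotin-dUTP.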

[8] = tested on: Human immunodeficiency virus; test: Antiviral activity against HIV harboring reverse transcriptase K103N/Y181C mutant; type: functional, organism-based; conditions: Human immunodeficiency virus 1
How it was run: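 MT-4 cells (6×10^5 cells/mL) were infected with 100–300 CCID50 of virus, and mock-infected cells were run in parallel. Compounds were tested in serial fivefold dilutions in triplicate wells. After 5 days, viability was read by MTT reduction at 540 and 690 nm using the median OD of three wells. EC50 is the concentration giving 50% protection against virus-induced cytopathicity.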

[9] = tested on: Human immunodeficiency virus; test: Antiviral activity against wild type HIV; type: functional, organism-based; conditions: Human immunodeficiency virus 1

Compound	selectivity ratio [1]	CC50 [2]	selectivity ratio [3]	CC50 [4]	EC50 [5]	EC50 [6]	IC50 [7]	EC50 [8]	EC50 [9]
O=C(CSc1nccnc1-c1ccccc1Cl)Nc1ccccc1	< 1	33 µM	< 1	35 µM	> 33 µM	> 35 µM			
O=C(CSc1nccnc1-c1ccccc1Cl)Nc1ccccc1F	< 1	91 µM	9	48 µM	> 91 µM	5.3 µM			
O=C(CSc1nccnc1-c1ccccc1Cl)Nc1ccccc1Cl	< 1	46 µM	7	34 µM	> 46 µM	4.6 µM			
O=C(CSc1nccnc1-c1ccccc1Cl)Nc1ccc(Cl)cc1Cl	< 1	34 µM	6	29 µM	> 34 µM	5.2 µM			
O=C(CSc1nccnc1-c1ccccc1Cl)Nc1ccccc1Br	< 1	41 µM	7	31 µM	> 41 µM	4.2 µM			
Cc1ccc(NC(=O)CSc2nccnc2-c2ccccc2Cl)c(Br)c1	< 1	35 µM	9	31 µM	> 35 µM	4.3 µM			
O=C(CSc1nccnc1-c1ccccc1Cl)Nc1ccc(Cl)cc1Br	< 1	29 µM	5	26 µM	> 29 µM	5.1 µM			
CC(=O)c1ccc(NC(=O)CSc2nccnc2-c2ccccc2Cl)c(Br)c1	< 1	31 µM	12	30 µM	> 31 µM	2.5 µM			
COC(=O)c1ccc(NC(=O)CSc2nccnc2-c2ccccc2Cl)c(Br)c1	< 1	108 µM	25	95 µM	> 108 µM	3.7 µM			
CCOC(=O)c1ccc(NC(=O)CSc2nccnc2-c2ccccc2Cl)c(Br)c1	< 1	62 µM	5	45 µM	> 62 µM	9 µM			
O=C(CSc1nccnc1-c1ccccc1Cl)Nc1ccccc1[N+](=O)[O-]	< 1	55 µM	23	39 µM	> 55 µM	1.7 µM	50 µM		
Cc1ccc(NC(=O)CSc2nccnc2-c2ccccc2Cl)c([N+](=O)[O-])c1	< 1	148 µM	19	54 µM	> 148 µM	2.9 µM			
O=C(CSc1nccnc1-c1ccccc1Cl)Nc1cccnc1Cl	< 1	166 µM	64	152 µM	> 166 µM	2.3 µM			
COC(=O)c1sccc1NC(=O)CSc1nccnc1-c1ccccc1Cl	< 1	48 µM	< 1	68 µM	> 48 µM	> 68 µM			
Cc1ccc2sc(NC(=O)CSc3nccnc3-c3ccccc3Cl)nc2c1	< 1	30 µM	< 1	32 µM	> 30 µM	> 32 µM			
O=C(CSc1nccnc1-c1ccccc1Cl)N1CCCc2ccccc21	< 1	34 µM	< 1	33 µM	> 34 µM	> 33 µM			
O=C(CSc1nccnc1-c1ccccc1Cl)N1CCc2ccccc2C1	< 1	50 µM	8	33 µM	> 50 µM	4.1 µM			
NS(=O)(=O)c1ccc(NC(=O)CSc2nnc(Br)n2-c2ccc(C3CC3)c3ccccc23)c(Cl)c1								0.23 µM	0.14 µM
CC(C)Nc1cccnc1N1CCN(C(=O)c2cc3cc(NS(C)(=O)=O)ccc3[nH]2)CC1 [DELAVIRDINE]		> 36 µM	> 1100	> 36 µM					
O=C1Nc2ccc(Cl)cc2[C@@](C#CC2CC2)(C(F)(F)F)O1 [EFAVIRENZ]		> 6.3 µM		> 6.3 µM					
Cc1ccnc2c1NC(=O)c1cccnc1N2C1CC1 [NEVIRAPINE]		> 15 µM		> 15 µM					
Nc1ccn([C@H]2CC[C@@H](CO)O2)c(=O)n1 [ZALCITABINE]	> 74	> 95 µM	> 93	> 95 µM					
Cc1cn([C@H]2C[C@H](N=[N+]=[N-])[C@@H](CO)O2)c(=O)[nH]c1=O [ZIDOVUDINE]	56900	249 µM	12200	249 µM		0.021 µM			
